Test results from PMC9516706 (JACS Au, 2022).
Blank lines part the entries; values can stand above or below the compound they belong to.

What was measured:
[1] = tested on: A431 cells; assay: Cytotoxicity assay; type: cell-based, human; settings: for Selective cytotoxicity to A431 cells: five different cell lines compared, cell viability assay
Summary of the method: (§1)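 Cells were seeded in 96-well plates and grown for 24 h. Medium was then replaced with medium containing the peptide amphiphile, and cells were incubated a further 20 h. Viability was read with WST-8 reagent. Lines were HeLa, A431, MCF-7 and HepG2 cancer cells, plus MvE and HEK293 normal cells.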

[2] = tested on: HeLa, A431, MCF-7, HepG2, MvE and HEK293 cells; assay: Cytotoxicity assay; type: cell-based, human; settings: up to 0.1 wt %; four different cell lines
Summary of the method: as §1

[3] = TEM observation of self-assembly; type: physicochemical; settings: 1.0 wt % in PBS(+), stained with 2.0 wt % phosphotungstic acid, 200 kV
Summary of the method: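 A carbon-supported TEM grid was dipped in a 1.0 wt % peptide amphiphile solution in PBS(+) containing Ca²⁺ and Mg²⁺. The grid was dried, negatively stained with 2.0 wt % phosphotungstic acid, and imaged at 200 kV accelerating voltage.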

[4] = tested on: A431 tumor; assay: Antitumor activity in vivo, A431-xenografted nude mice; settings: same regimen, against PBS control group, n = 6
Summary of the method: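 Nude mice with A431 cells injected subcutaneously into the flank. PBS (30 μL) with 1.5 wt % test compound was injected directly into the tumour three times a week for 3 weeks, against a PBS control. Bodyweight was followed during dosing, and tumour volume was taken as longer diameter × shorter diameter² × 0.5. Mice were sacrificed 4 weeks after inoculation; n = 6.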

[5] = tested on: A431 cells; assay: Fluorescence recovery after photobleaching; type: cell-based, human; settings: 0.08 wt% C16-E4Y for 1 h, without C16-E4Y recovery within 1 s
[6] = tested on: HepG2 cells; assay: Detection of a peptide amphiphile phosphorylated in cells; type: cell-based, human; settings: HepG2 cells cultured with 0.05 wt % C16-E4Y; medium and cell lysate
[7] = tested on: A431 cells; assay: Apoptosis and necrosis detection; type: cell-based, human; settings: C16-E4Y 0.08 wt %, 1 h, counting at least 1000 cells in CLSM images
Summary of the method: (§2)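 Cells were grown on a dish for 24 h, then given medium containing test compound at 0.08 wt % for 1 h. Cells were stained with annexin V-FITC and propidium iodide using an apoptotic/necrotic/healthy cell detection kit. Staining was imaged by CLSM, with PI fluorescence marking membrane-damaged cells.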

[8] = Gel formation of C16-E4Y phosphorylated by tyrosine kinase; type: physicochemical; settings: C16-E4Y 1 wt%, ATP 15 mM, c-Src kinase 6 µg/mL, 1× kinase buffer, 37 °C, 7 days
[9] = tested on: A431 cells; assay: Localization of peptide amphiphiles in cells; type: cell-based, human; settings: C16-E4Y 0.05 wt % with NBD-C8-E4Y 0.001 wt %, 24 h, ER-tracker and MitoRed, CLSM
[10] = tested on: HeLa cells; assay: Apoptosis and necrosis detection; type: cell-based, human; settings: C16-E4Y 0.08 wt %, 1 h, counting at least 1000 cells in CLSM images
Summary of the method: as §2

[11] = tested on: A431 cells; assay: Tyrosine kinase inhibitor assay; type: cell-based, human

Compound: N-palmitoyl-Glu-Glu-Glu-Glu [C16-E4]
Selective cytotoxicity to A431 cells [1]: did not exhibit selective cytotoxicity

Compound: N-palmitoyl-Glu-Glu-Glu-Glu-Phe [C16-E4F]
Selective cytotoxicity to A431 cells [1]: did not exhibit selective cytotoxicity

Self-assembly morphology by TEM [3]: formed only a few isolated short fibers
Compound: N-lauroyl-Glu-Glu-Glu-Glu-Tyr [C12-E4Y]
Cytotoxicity toward all cell lines tested [2]: did not show cytotoxicity

Compound: N-palmitoyl-Glu-Glu-Glu-Glu-Ser [C16-E4S]
Selective cytotoxicity to A431 cells [1]: did not exhibit selective cytotoxicity

Compound: N-palmitoyl-Glu-Glu-Glu-Glu-Tyr [C16-E4Y]
Bodyweight of treated mice [4]: comparable to those of the control group
Fluorescence recovery of ER-tracker after photobleaching [5]: recovered relatively slowly
Intracellular phosphorylation (C16-E4pY by MALDI-TOF/MS) [6]: not detected
Cytotoxicity toward A431 cells compared with the other cell lines ([1]; 0.05 wt %, 20 h incubation, WST-8, five replicates): remarkably higher cytotoxicity
Dose dependence of cytotoxicity ([1]; A431 cells, Figure 3b): dose-dependent
Cells in early apoptosis [7]: 15.4%
Self-assembly morphology by TEM [3]: nanosized strings several hundred nanometers in length
Gelation after incubation with a tyrosine kinase and ATP [8]: partially gelated
Intracellular localization [9]: accumulated on ER selectively
Cells in early apoptosis [10]: 0.4%

Compound: C#Cc1cccc(Nc2ncnc3cc(OCCOC)c(OCCOC)cc23)c1 [erlotinib]
Effect of EGFR inhibitor on the cytotoxicity of C16-E4Y [11]: alleviated the cytotoxicity

Self-assembly morphology by TEM [3]: did not form any self-assembly body
Compound: N-capryloyl-Glu-Glu-Glu-Glu-Tyr [C8-E4Y]
Cytotoxicity toward all cell lines tested [2]: did not show cytotoxicity
